In ChEMBL document CHEMBL1121461, “Synthesis and diuretic profile of 3-(3-amino-1,2,4-oxadiazol-5-yl)-5-chloro-2,6-pyrazinediamine, an amiloride-type diuretic” (J Med Chem, 1980):
“And” between values parts separate entries of the source, which are not always exact repeats. Equal entries are not always repeated.

Tests used:
Rattus norvegicus [1] = organism: Rattus norvegicus; assay: Compound was tested for diuretic activity in potassium content of the 3-h sample was measured by flame photometry in rat; format: ADME, organism-based, Urine; details: in vivo
How it was run: (§1)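 Rats, four per dose group, given oral 0.2% NaCl load (50 mL/kg) together with test agent orally; placed in metabolism cages, urine collected 3 h. Na+ and K+ content of the 3-h sample by flame photometry; output as % of load and total mequiv × 100, compared against concurrent controls.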

Rattus norvegicus [2] = assay: Compound was tested for diuretic activity against peroral dose of 10 mg/kg in rat; format: ADME, organism-based, Urine; set-up: dose 10 mg/kg, route oral; details: in vivo, po; how it was run: as §1
Rattus norvegicus [3] = assay: Compound was tested for diuretic activity against peroral dose of 100 mg/kg in rat; format: ADME, organism-based, Urine; set-up: dose 100 mg/kg, route oral; details: in vivo, po
How it was run: (§2)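 Rats, four per group (eight in one case), given oral 50 mL/kg 0.2% NaCl load together with test agent by mouth; placed in metabolism cages, urine collected 3 h. Urine volume expressed as % of load; total Na+ and K+ (mequiv × 100) in the 3-h sample by flame photometry. Vehicle controls run alongside; significance p < 0.05, p < 0.01.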

Rattus norvegicus [4] = organism: Rattus norvegicus; assay: Compound was tested for diuretic activity in sodium content of the 3-h sample was measured by flame photometry in rat; format: ADME, organism-based, Urine; set-up: unit not given beside the values; details: in vivo; how it was run: as §2
[5] = Compound was tested for diuretic activity in potassium content of the 3-h sample was measured by flame photometry; format: ADME, Urine; how it was run: as §2
[6] = Compound was tested for diuretic activity in sodium content of the 3-h sample was measured by flame photometry; format: ADME, Urine; set-up: unit not given beside the values; how it was run: as §2
Canis familiaris [7] = organism: Canis familiaris; assay: Compound was tested for diuretic activity in urine volume in dog; format: ADME, organism-based, Canis lupus familiaris; details: in vivo
How it was run: (§3)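 Six normotensive trained dogs (10.2-17.9 kg; five for 10 mg/kg runs), oral dosing at 5 or 10 mg/kg, each preceded by placebo control test. Normal saline 100 mL given subcutaneously right after dosing. Bladder emptied by catheter at onset and 2, 4, 6 h; kept in metabolism cages; total urine volume recorded, Na+ and K+ of aliquot by flame photometry.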

Canis familiaris [8] = organism: Canis familiaris; assay: Compound was tested for diuretic activity urine volume in dog; format: ADME, organism-based, Canis lupus familiaris; details: in vivo; how it was run: as §3
Rattus norvegicus [9] = assay: Compound was tested for diuretic activity against peroral dose of 50 mg/kg in rat; format: ADME, organism-based, Urine; set-up: dose 50 mg/kg, route oral; details: in vivo, po; how it was run: as §2
Rattus norvegicus [10] = assay: Compound was tested for diuretic activity against peroral dose of 25 mg/kg in rat; format: ADME, organism-based, Urine; set-up: dose 25 mg/kg, route oral; details: in vivo, po; how it was run: as §2
Rattus norvegicus [11] = assay: Compound was tested for diuretic activity against peroral dose of 5 mg/kg in rat; format: ADME, organism-based, Urine; set-up: dose 5 mg/kg, route oral; details: in vivo, po; how it was run: as §2
Canis familiaris [12] = assay: Compound was tested for diuretic activity in urine volume in dogs at a dose of 5 mg/kg; format: ADME, organism-based, Canis lupus familiaris; set-up: dose 5 mg/kg; details: dog, in vivo
How it was run: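 Six normotensive trained dogs (10.2-17.9 kg), each given a placebo control test before each run. Oral dosing, then 100 mL normal saline injected subcutaneously. Bladder emptied by catheter at onset and 2, 4, 6 h after dosing; dogs in metabolism cages. Total urine volume recorded; Na+ and K+ of an aliquot by flame photometry.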

Row | Load (Canis familiaris [12]) | SMILES | Diuretic activity (Rattus norvegicus [1]) | Load (Rattus norvegicus [2]) | Load (Rattus norvegicus [3]) [%] | Diuretic activity (Rattus norvegicus [4]) | Diuretic activity [5] | Diuretic activity [6] | urine vol (Canis familiaris [7]) [%] | urine vol (Canis familiaris [8]) [%] | Load (Rattus norvegicus [9]) | Load (Rattus norvegicus [10]) [%] | Load (Rattus norvegicus [11]) [%]
1 |  | Cl.N=C(N)NC(=O)c1nc(Cl)c(N)nc1N.O.O [AMILORIDE HYDROCHLORIDE] | 1.5 and 1.7 and 1.6 and 1.1 | 96.8% | 59.7 | 38 [middle of 4 runs] | 1.1 and 1.4 and 1.7 | 33.6 and 24.9 and 27.9 and 32.9 | 91.2 | 88.2 | 64.9% and 76.2% | 82.1 | 94
2 | 91% and 76.8% | Nc1noc(-c2nc(Cl)c(N)nc2N)n1 | 1.1 and 2 and 1.8 and 1.9 and 2.1 | 88.8% and 96.9% | 100.4 | 24.7 and 33.8 and 42.7 and 41.6 |  | 23.5 and 21.2 and 40 |  |  | 103% and 83.9% | 93.3 | 81.1
